In ChEMBL document CHEMBL2177096, “Sulfonyl fluoride inhibitors of fatty acid amide hydrolase” (J Med Chem, 2012) one finds Ki, IC50 and Activity data, which are given here for 15 compounds.

Experiment [1] has as its target Cannabinoid receptor 2 (Mus musculus, UniProt P47936). In words: Displacement of [3H]CP-55,940 from mouse CB2 receptor expressed in HEK293 cells. The experiment is classed as cell-based. In short, it runs like this:
(§1)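 Membranes from rat brain (CB1) or from HEK293 cells overexpressing mouse CB2 were used, with [3H]CP-55,940 as radioligand. Data fitted by nonlinear regression. Ki values come from three independent experiments run in duplicate and are given as the mean of the three.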

Experiment [2] deals with Cannabinoid receptor 1 (Rattus norvegicus, UniProt P20272). Kind of experiment: Displacement of [3H]CP-55,940 from CB1 receptor in rat brain homogenates. Format: tissue-based. In short, it runs like this:
as §1
On the technique in general: Displacement assays read how much labelled ligand stays bound in the presence of the test substance.

Experiment [3] can be described thus: Inhibition of rat FAAH deltaTM mutant expressed in Escherichia coli using AAMCA as substrate after 15 mins by medium throughput fluorescent assay.
Experiment [4] deals with T1, Monoglyceride lipase (Homo sapiens, UniProt Q99685).
T1 sequence (Q99685 whole entry): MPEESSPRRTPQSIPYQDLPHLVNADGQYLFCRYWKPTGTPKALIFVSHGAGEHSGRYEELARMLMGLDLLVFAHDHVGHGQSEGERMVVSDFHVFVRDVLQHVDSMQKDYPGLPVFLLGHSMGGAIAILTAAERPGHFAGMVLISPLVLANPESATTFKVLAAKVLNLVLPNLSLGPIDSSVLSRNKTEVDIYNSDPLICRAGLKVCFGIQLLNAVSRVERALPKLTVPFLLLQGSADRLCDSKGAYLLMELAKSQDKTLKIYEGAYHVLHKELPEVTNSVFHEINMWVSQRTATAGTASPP
In words: Inhibition of recombinant human hexahistidine-tagged MGL expressed in Escherichia coli using AHMMCE as substrate after 15 mins by medium throughput fluorescent assay.

Experiment [5] is filed under the species Rattus norvegicus. Kind of experiment: Irreversible inhibition of rat FAAH deltaTM mutant expressed in Escherichia coli assessed as recovery of enzyme activity using AAMCA as substrate at 40 times IC50 treated for 1 hr measured after 80 mins of rapid dilution by medium throughput fluorescent assay. Details: scale not given: the % may be the effect or the level left.

Experiment [6] in a line: Inhibition of human FAAH deltaTM mutant expressed in Escherichia coli using AAMCA as substrate after 15 mins by medium throughput fluorescent assay.

Cannabinoid receptor 1, sequence (P20272 whole entry): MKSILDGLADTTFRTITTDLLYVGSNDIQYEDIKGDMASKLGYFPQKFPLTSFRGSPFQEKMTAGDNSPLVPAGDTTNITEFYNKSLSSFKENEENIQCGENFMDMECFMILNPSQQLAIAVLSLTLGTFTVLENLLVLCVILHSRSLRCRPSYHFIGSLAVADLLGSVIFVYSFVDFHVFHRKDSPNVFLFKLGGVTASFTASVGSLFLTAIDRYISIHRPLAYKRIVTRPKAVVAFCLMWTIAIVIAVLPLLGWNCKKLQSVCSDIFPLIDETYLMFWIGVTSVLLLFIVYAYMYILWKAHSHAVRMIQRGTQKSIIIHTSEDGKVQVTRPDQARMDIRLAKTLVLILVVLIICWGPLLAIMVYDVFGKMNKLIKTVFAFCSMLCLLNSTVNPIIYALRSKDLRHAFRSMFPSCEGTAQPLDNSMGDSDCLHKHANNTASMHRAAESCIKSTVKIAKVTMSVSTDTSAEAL
Cannabinoid receptor 2, sequence (P47936 whole entry): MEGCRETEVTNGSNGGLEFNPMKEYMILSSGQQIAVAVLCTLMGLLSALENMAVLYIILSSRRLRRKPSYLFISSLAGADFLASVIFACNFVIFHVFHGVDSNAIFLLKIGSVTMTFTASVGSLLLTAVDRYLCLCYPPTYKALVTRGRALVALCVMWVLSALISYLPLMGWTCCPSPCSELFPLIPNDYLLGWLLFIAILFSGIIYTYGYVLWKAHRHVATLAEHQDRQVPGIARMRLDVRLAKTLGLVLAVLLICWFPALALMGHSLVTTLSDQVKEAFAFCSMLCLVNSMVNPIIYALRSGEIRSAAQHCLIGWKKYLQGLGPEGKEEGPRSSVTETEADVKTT

On to `O=S(=O)(F)CCCCCc1ccc(OCc2ccccc2)cc1`, for which the Ki in experiment [1] was determined as 194 nM; in experiment [2] it was 118 nM. Also, in experiment [3], the IC50 was 1.5 nM.
For `O=S(=O)(F)CCCCCCCc1ccccc1O`, the IC50 in experiment [3] stood at 1.2 nM.
Consider `O=S(=O)(F)CCCCOc1ccc(OCc2ccccc2)cc1`, for which the Ki in experiment [1] stood at 203 nM; in experiment [2] it was 104 nM. The same compound yielded an IC50 in experiment [3] of 1.2 nM.
Regarding `O=S(=O)(F)CCCCCCc1ccccc1`, the IC50 in experiment [3] turned out to be 37.7 nM.
Consider `O=S(=O)(F)CCCCCCCc1cccc(OCc2ccccc2)c1`, for which the Ki in experiment [1] stood at 99 nM; in experiment [2] it was 335 nM.
`COS(=O)(=O)CCCCCCCc1ccc(OCc2ccccc2)cc1`: the IC50 is > 5000 nM in experiment [4] and 269 nM in experiment [3].
In experiment [3], `O=S(=O)(F)CCCc1ccccc1` had an IC50 of 205 nM.
Turning to `O=S(=O)(F)CCCCCc1ccc(O)cc1`, the Activity in experiment [5] was determined as 8%. Besides, the figures for the IC50 in experiment [6] and in experiment [3] were 5.1 nM and 2.8 nM, respectively. Besides, the Ki in experiment [1] came out at 577 nM; in experiment [2], 192 nM.
With `O=S(=O)(F)CCCCCCCc1ccccc1OCc1ccccc1`, in experiment [3], the IC50 is 4.3 nM.
In experiment [3], `O=S(=O)(F)CCCCCCCc1ccccc1` showed an IC50 of 37 nM.
Still for that read-out and setting: for `O=S(=O)(F)CCCCCCCCc1ccccc1` the value was 176 nM.
`O=S(=O)(F)CCCCc1ccccc1`: the IC50 in experiment [3] was determined as 88.2 nM.
In experiment [3], `O=S(=O)(F)CCCCCc1ccccc1` came in with an IC50 of 50.4 nM.
On the same count and under the same terms, for `O=S(=O)(F)CCCCCCCc1cccc(O)c1` the value was 2.5 nM.
Regarding `O=S(=O)(F)CCCCCCCc1ccc(O)cc1`, the Ki in experiment [1] worked out at 698 nM; in experiment [2], 163 nM.

The term Ki denotes a dissociation constant, usually derived from enzyme kinetics or from competition with a known ligand. One may read the IC50 as the concentration at which inhibition is half-maximal.
